Assay [1] in a line: Antiproliferative activity against human PC3 cells after 48 hrs by sulforhodamine B assay. It counts as functional, cell-based. Particulars: PC-3, 48 h. (In general: In SRB staining, fixed cells bind dye roughly in proportion to their protein.)
A short description of assay [2]: Antiproliferative activity against human DU145 cells after 48 hrs by sulforhodamine B assay. It counts as functional, cell-based. The following applies: DU-145, 48 h. The method in brief: (§1)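 Sulforhodamine B assay. DU 145 cells in IMEM/10% FBS and PC-3 cells in RPMI-1640/10% FBS, both kept at 37 °C with 5% CO2, seeded at predetermined densities and left to adhere overnight. Cells exposed 48 h to a concentration range or DMSO vehicle, then TCA-fixed and SRB-stained. Bound dye dissolved in Tris and read at 560 nm.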

Assay [3] has as its system DU-145. The experiment in a line: Ratio of IC50 for human PC3 cells to IC50 for human DU145 cells. It is filed as functional.
A short description of assay [4]: Cytotoxicity against human DU145 cells assessed as reduction in cell density at 61.3 uM after 48 hrs by sulforhodamine B assay relative to control. It counts as functional. Particulars: DU-145, 48 h. The method in brief: as §1
The nature of assay [5]: (§2) Inhibition of colony formation in human DU145 cells at antiproliferative IC90 incubated for 4 hrs followed by compound washout measured after 7 to 9 days by crystal violet staining based clonogenic assay relative to control. It counts as functional, DU-145. A digest of the protocol:
(§3)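 DU 145 cells plated at 150 per 60 mm plate and left to adhere about 24 h. Cells treated 4 h at the IC90 concentration, washed with fresh medium, then grown 7−9 days drug-free. Colonies stained with 0.5% crystal violet in 20% methanol, counted by imaging, and compared with vehicle-treated controls.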

For assay [6], the target named is T1, Tubulin (Sus scrofa) (UniProt P02554+P02550). Nature of the assay: Induction of porcine brain tubulin polymerization at 2 uM incubated for 1 hr by turbidimetric assay. A digest of the protocol: (§4)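 Purified porcine brain tubulin (2 mg/mL) in GPEM buffer with 1 mM GTP, polymerized for 1 h at 37 °C with 1% DMSO vehicle or compound at 2 or 20 μM. Turbidity followed as absorbance at 340 nm; initial rate and total polymer assessed.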
T1 sequence (P02550 whole entry, looked up): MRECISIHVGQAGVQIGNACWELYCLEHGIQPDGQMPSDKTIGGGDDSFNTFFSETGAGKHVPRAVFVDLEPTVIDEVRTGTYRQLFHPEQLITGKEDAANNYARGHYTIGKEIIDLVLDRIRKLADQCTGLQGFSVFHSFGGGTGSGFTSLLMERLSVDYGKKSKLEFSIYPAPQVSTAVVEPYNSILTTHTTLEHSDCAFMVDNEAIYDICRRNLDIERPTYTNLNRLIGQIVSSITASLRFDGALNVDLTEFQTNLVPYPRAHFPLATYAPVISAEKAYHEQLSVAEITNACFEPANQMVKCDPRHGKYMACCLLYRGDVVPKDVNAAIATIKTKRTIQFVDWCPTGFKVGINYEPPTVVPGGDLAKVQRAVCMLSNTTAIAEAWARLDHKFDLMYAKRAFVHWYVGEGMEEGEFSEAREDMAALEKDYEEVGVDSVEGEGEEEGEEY
T1 sequence (P02554 whole entry, looked up): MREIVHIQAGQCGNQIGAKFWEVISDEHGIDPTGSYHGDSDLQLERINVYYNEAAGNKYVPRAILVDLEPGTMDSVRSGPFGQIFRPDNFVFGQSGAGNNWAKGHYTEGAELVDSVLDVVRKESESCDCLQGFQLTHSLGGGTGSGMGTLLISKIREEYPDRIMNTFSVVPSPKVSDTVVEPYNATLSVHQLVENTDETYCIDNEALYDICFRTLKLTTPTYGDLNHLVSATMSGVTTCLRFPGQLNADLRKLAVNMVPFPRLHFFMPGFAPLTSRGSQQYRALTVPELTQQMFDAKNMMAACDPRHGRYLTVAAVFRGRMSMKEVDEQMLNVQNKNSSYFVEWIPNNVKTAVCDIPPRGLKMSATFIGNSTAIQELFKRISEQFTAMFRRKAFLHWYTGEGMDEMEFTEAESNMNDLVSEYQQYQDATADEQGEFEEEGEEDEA

The test system of assay [7] is DU-145. The experiment in a line: Disruption of mitotic spindle in human DU145 cells assessed as incorrect alignment of DNA at metaphase at 2 times antiproliferative IC50 after 16 to 18 hrs by DAPI staining based immunofluorescence microscopy. It is filed as functional, cell-based. A digest of the protocol:
(§5)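 Cells fixed in ice-cold methanol, then stained with anti-β-tubulin and FITC secondary antibody; DNA stained with DAPI. Spindle morphology, metaphase DNA alignment and interphase microtubules assessed by fluorescence microscopy.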

Assay [8] has as its target T1, Tubulin (Sus scrofa). Nature of the assay: Induction of porcine brain tubulin polymerization at 20 uM incubated for 1 hr by turbidimetric assay. A digest of the protocol: as §4
A short description of assay [9]: Cell cycle arrest in human DU145 cells assessed as accumulation at G0/G1 phase at 5 times antiproliferative IC50 after 16 to 23 hrs by propidium iodide staining based flow cytometry (reference value: 50.4 +/- […]%). It is filed as functional. The following applies: DU-145. (In flow cytometry, cells or beads pass a laser one at a time.)
A short description of assay [10]: Cell cycle arrest in human DU145 cells assessed as accumulation at S phase at 5 times antiproliferative IC50 after 16 to 23 hrs by propidium iodide staining based flow cytometry (reference value: 27.8 +/- 1%). It counts as functional. The following applies: DU-145. A digest of the protocol: (§6)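 Cells harvested on ice, stained with Krishan's reagent (propidium iodide), and DNA content read by flow cytometry. Phase percentages derived from DNA histograms. n = 2–3 per compound, n = 5 for vehicle; error bars are SEM.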

Assay [11] can be described thus: Cytotoxicity against human PC3 cells assessed as reduction in cell density at 61.7 uM after 48 hrs by sulforhodamine B assay relative to control. Particulars: PC-3, 48 h. It is filed as functional. A digest of the protocol: as §1
Assay [12] relates to DU-145. Nature of the assay: Disruption of mitotic spindle in human DU145 cells assessed as elongated and curved morphology at 2 times antiproliferative IC50 after 16 to 18 hrs by DAPI staining based immunofluorescence microscopy. It counts as functional, cell-based. The method in brief:
as §5

Assay [13] in a line: Cell cycle arrest in human DU145 cells assessed as accumulation at G2/M phase at 5 times antiproliferative IC50 after 16 to 23 hrs by propidium iodide staining based flow cytometry (reference value: 21.8 +/- 1.5%). It counts as functional. Particulars: DU-145. The method in brief: as §6
The nature of assay [14]: Cytotoxicity against human DU145 cells assessed as reduction in cell density at 61.7 uM after 48 hrs by sulforhodamine B assay relative to control. It counts as functional. The following applies: DU-145, 48 h. The method in brief:
as §1

Assay [15] deals with T1, Tubulin (Sus scrofa). Nature of the assay: Effect on total porcine brain tubulin polymer level at 20 uM incubated for 1 hr by turbidimetric assay. The method in brief:
as §4

The target of assay [16] is T2, Mitogen-activated protein kinase; ERK1/ERK2 (Homo sapiens) (UniProt P27361+P28482). Nature of the assay: Activation of ERK1/2 in human DU145 cells assessed as increase in phosphorylation at Thr202/Tyr204 residue at antiproliferative IC90 after 4 hrs by fluorescence based intracellular signaling array method. It counts as cell-based. Particulars: DU-145. The method in brief:
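PathScan intracellular signaling array with fluorescent read-out. DU 145 cells treated for 4 h; lysates made with cell extraction buffer plus protease inhibitors, as for Western blots. Phospho-Erk1/2 at Thr202/Tyr204 scored.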

Assay [17] is described as follows: Cytotoxicity against human PC3 cells assessed as reduction in cell density after 48 hrs by sulforhodamine B assay relative to control. It counts as functional, PC-3. A digest of the protocol:
as §1

The subject of assay [18] is DU-145. Nature of the assay: Disruption of mitotic spindle in human DU145 cells assessed as incorrect alignment of DNA at metaphase at 5 times antiproliferative IC50 after 16 to 18 hrs by DAPI staining based immunofluorescence microscopy. It is filed as functional, cell-based. A digest of the protocol: as §5
Assay [19] in a line: Cytotoxicity against human DU145 cells assessed as reduction in cell density after 48 hrs by sulforhodamine B assay relative to control. It counts as functional, DU-145. A digest of the protocol:
as §1

Assay [20] concerns DU-145. Nature of the assay: Disruption of mitotic spindle in human DU145 cells assessed as elongated and curved morphology at 5 times antiproliferative IC50 after 16 to 18 hrs by DAPI staining based immunofluorescence microscopy. It is filed as functional, cell-based. The method in brief: as §5
Assay [21] concerns the target T2, Mitogen-activated protein kinase; ERK1/ERK2 (Homo sapiens). The experiment in a line: Increase in ERK1/2 phosphorylation in human DU145 cells at antiproliferative IC90 after 2 to 18 hrs by Western blot analysis. It counts as cell-based. The following applies: DU-145. The method in brief:
(§7)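 Equal protein run on SDS-PAGE and blotted to membrane. Probed with phospho-p44/42 and total p44/42 antibodies (1:1000) and HRP secondaries (1:5000), then quantified by densitometry.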
Background: Immunoblotting shows a protein as a band on a membrane.

Assay [22] deals with DU-145. Described as §2. It counts as functional. The method in brief:
as §3

Assay [23] can be described thus: Cytotoxicity against human PC3 cells assessed as reduction in cell density at 12.5 uM after 48 hrs by sulforhodamine B assay relative to control. It is filed as functional. Particulars: PC-3, 48 h. The method in brief: as §1
The nature of assay [24]: Cytotoxicity against human DU145 cells assessed as reduction in cell density at 12.5 uM after 48 hrs by sulforhodamine B assay relative to control. It counts as functional. The following applies: DU-145, 48 h. The method in brief:
as §1

In assay [25] the test system is DU-145. Nature of the assay: Effect on interphase microtubule in human DU145 cells at 5 times antiproliferative IC50 after 16 to 18 hrs by DAPI staining based immunofluorescence microscopy. It counts as functional, cell-based. The method in brief:
as §5

Assay [26] deals with T2, Mitogen-activated protein kinase; ERK1/ERK2 (Homo sapiens). Nature of the assay: Increase in ERK1/2 phosphorylation in human DU145 cells at antiproliferative IC90 up to 2 hrs by Western blot analysis. Particulars: DU-145. It counts as cell-based. A digest of the protocol: as §7

Molecules are shown by their SMILES. Activity calls are given as the source filed them. No cut-off for these calls is given here.

T2 sequence (P27361 whole entry, looked up): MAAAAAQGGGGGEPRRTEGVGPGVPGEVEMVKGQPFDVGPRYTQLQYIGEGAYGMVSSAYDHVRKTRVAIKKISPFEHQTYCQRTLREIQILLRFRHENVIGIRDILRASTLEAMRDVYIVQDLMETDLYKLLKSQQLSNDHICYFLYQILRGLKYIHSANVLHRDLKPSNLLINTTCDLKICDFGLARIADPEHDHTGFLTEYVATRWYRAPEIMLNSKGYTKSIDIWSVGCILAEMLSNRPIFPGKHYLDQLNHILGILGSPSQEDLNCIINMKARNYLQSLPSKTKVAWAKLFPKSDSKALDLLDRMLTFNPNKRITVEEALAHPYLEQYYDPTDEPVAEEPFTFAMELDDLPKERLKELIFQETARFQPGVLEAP
T2 sequence (P28482 whole entry, looked up): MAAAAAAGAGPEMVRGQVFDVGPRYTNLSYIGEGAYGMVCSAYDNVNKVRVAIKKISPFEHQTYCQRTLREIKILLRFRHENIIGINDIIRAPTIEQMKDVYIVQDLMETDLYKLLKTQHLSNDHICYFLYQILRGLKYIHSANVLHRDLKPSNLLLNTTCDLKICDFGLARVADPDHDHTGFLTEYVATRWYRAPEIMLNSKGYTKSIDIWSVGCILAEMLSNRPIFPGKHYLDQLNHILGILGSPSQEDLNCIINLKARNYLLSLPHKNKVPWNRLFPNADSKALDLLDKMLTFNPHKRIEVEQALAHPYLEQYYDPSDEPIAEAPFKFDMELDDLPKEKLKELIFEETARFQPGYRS

What is called IC50 is the concentration needed to halve the response being measured. By inhibition is commonly meant the drop in the measured response relative to a control, in per cent. `CC(C)(O)C(O)Cc1c(O)ccc(C(=O)/C=C/c2ccccc2)c1O` (stereo not drawn): the IC50 in assay [1] is 35 µM; in [2], 25.5 µM. Further, in the assay on DU-145 [3], the “Ratio IC50” value worked out at 1.4. The inhibition at 61.3 µM in assay [4] was found to be 46%.

Turning to `C=C(C)C(O)Cc1c(O)ccc(C(=O)/C=C/c2ccccc2)c1O` (stereo not drawn), the “inhibition (INH)” value in assay [5] was 44%. The result on Tubulin (Sus scrofa) [6] and on Tubulin (Sus scrofa) [15] was inactive. Also, the outcome in the assay on DU-145 [7], on Tubulin (Sus scrofa) [8] and in the assay on DU-145 [12] was Active. Further, the Activity was 37.8% in [9], 28.8% in assay [10] and 33.4% in [13]. Also, the inhibition at 61.7 µM in assay [11] and in assay [14] was 84% each time. Besides, the IC50 turned out to be 11 µM in [1] and 7 µM in assay [2]. The Ratio IC50 with DU-145 [3] is 1.6.

Compound `CC(=O)O[C@H]1C(=O)[C@@]2(C)[C@H]([C@H](OC(=O)c3ccccc3)[C@]3(O)C[C@H](OC(=O)[C@H](O)[C@@H](NC(=O)c4ccccc4)c4ccccc4)C(C)=C1C3(C)C)[C@]1(OC(C)=O)CO[C@@H]1C[C@@H]2O` [PACLITAXEL] registered an IC50 in assay [2] of 0.0038 µM.

As for `C=C1C(=O)O[C@H]2C/C(COC(=O)C(C)C)=C/CC[C@]3(C)O[C@H]3[C@@H](O)[C@H]12`, the “inhibition (INH)” value in assay [5] is on record as 42%; in assay [17] it was 30%; in [19], 20%. The result (in assay [16]; in the assay with DU-145 [18]; in the assay on DU-145 [20]; in assay [21]) was Active. Moreover, the result at Tubulin (Sus scrofa) [6] and at Tubulin (Sus scrofa) [8] was inactive. The Activity in [9] came out at 34.4%; in assay [10], 31.2%; in [13], 34.5%. Further, the IC50 in [1] was determined as 4.7 µM; in [2], 1.7 µM. The Ratio IC50 in the assay with DU-145 [3] is 2.8.

As for `CC(C)[C@@H]1CC[C@@]2(C)CCC[C@@](C)(O)[C@@H]2[C@@H]1OC(=O)/C=C/c1ccc(O)cc1`, the inhibition entry in the assay on DU-145 [22] is “inactive”. Moreover, the inhibition at 12.5 µM in assay [23] and in assay [24] was 84% throughout. In addition, the outcome in [16] was Active. Also, the result (in the assay with DU-145 [20]; in the assay with DU-145 [25]; in assay [21]) was inactive. Moreover, the Activity in assay [9] stood at 51.5%; in assay [10], 24.9%; in [13], 23.5%. The 50% inhibitory concentration (IC50) amounted to 4 µM in [1] and 5.2 µM in [2]. For the same compound, the Ratio IC50 in the assay with DU-145 [3] came to 0.77.

Regarding `C=C(C)C(=O)O[C@H]1C/C(C=O)=C\CC/C(C)=C/[C@H]2OC(=O)C(=C)[C@H]12`, the “inhibition (INH)” value in assay [5] is 98%; in [17] it was 20%; in [19], 20%. Besides, the outcome (in assay [16]; in the assay with DU-145 [18]; in the assay with DU-145 [20]; in assay [26]) was Active. In addition, the result (on Tubulin (Sus scrofa) [6]; on Tubulin (Sus scrofa) [8]; in assay [21]) was inactive. Further, the results for the Activity in assay [9], in assay [10] and in assay [13] were 46.4%, 27.2% and 26.4%, respectively. Besides, the IC50 in assay [1] turned out to be 3 µM; in [2] it was 1.8 µM. In the assay with DU-145 [3], the Ratio IC50 was found to be 1.7.

`C=C(C)C(=O)OC/C1=C\CC[C@]2(C)O[C@H]2[C@@H](O)[C@@H]2C(=C)C(=O)O[C@H]2C1`: the entries for the “inhibition (INH)” value in assay [5], in [17] and in assay [19] were 23%, 30% and 20%, respectively. Moreover, the result (in assay [16]; in the assay on DU-145 [18]; in the assay with DU-145 [20]; in assay [26]) was Active. The result at Tubulin (Sus scrofa) [6] and on Tubulin (Sus scrofa) [8] was inactive. In addition, the Activity in assay [9] was found to be 32.8%; in [10], 32.7%; in [13], 34.5%. The IC50 in assay [1] was found to be 12 µM; in [2], 3.7 µM. Besides, in the assay on DU-145 [3], the Ratio IC50 was found to be 3.2.

The values are drawn from ChEMBL document CHEMBL3813658, “Texas Native Plants Yield Compounds with Cytotoxic Activities against Prostate Cancer Cells” (J Nat Prod, 2016).
